Results as given in ChEMBL document CHEMBL1142193, “Dual targeting of GyrB and ParE by a novel aminobenzimidazole class of antibacterial compounds” (2007).
Converted amounts (≈) assume the structure as drawn. The source made the active and inactive calls. No cut-off for these calls is given here.

How the values were obtained:
Haemophilus influenzae [1] = assay: Antibacterial activity against novobiocin-resistant Haemophilus influenzae ATCC 51907 with GyrB R140H mutation after 18 to 20 hrs; type: functional
Outline: (§1)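 MICs followed CLSI guidelines. Strains were grown overnight at 35°C on solid medium. Inocula were prepared with a Prompt system. Compounds were serially diluted twofold in 100% DMSO at 200x and diluted 1:200 into medium, for a final 0.5% DMSO. Plates were incubated at 35°C for 18 to 20 h and read visually. A twofold MIC variation was taken as assay error.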

Enterococcus faecalis [2] = assay: Antibacterial activity against Enterococcus faecalis ATCC 29212 with ParE T169A mutation after 18 to 20 hrs; type: functional; outline: as §1
Enterococcus faecalis [3] = assay: Antibacterial activity against Enterococcus faecalis ATCC 29212 with GyrB T167I and ParE T169A mutation after 18 to 20 hrs; type: functional; outline: as §1
Haemophilus influenzae [4] = assay: Antibacterial activity against novobiocin-resistant Haemophilus influenzae ATCC 51907 with GyrB R140L mutation after 18 to 20 hrs; type: functional; outline: as §1
Enterococcus faecalis [5] = assay: Antibacterial activity against Enterococcus faecalis ATCC 29212 with GyrB T167A and ParE T169A mutation after 18 to 20 hrs; type: functional; outline: as §1
Staphylococcus aureus [6] = assay: Antibacterial activity against Staphylococcus aureus ATCC 29213 after 18 to 20 hrs; type: functional; outline: as §1
Staphylococcus aureus [7] = assay: Antibacterial activity against Staphylococcus aureus ATCC 29213 carrying plasmid expressing GyrB T173N mutant; type: functional
Staphylococcus aureus [8] = assay: Antibacterial activity against Staphylococcus aureus ATCC 29213 with GyrB T173N mutation without plasmid; type: functional
Staphylococcus aureus [9] = assay: Antibacterial activity against novobiocin-resistant Staphylococcus aureus ATCC 29213 with GyrB R144I mutation after 18 to 20 hrs; type: functional; outline: as §1
Streptococcus pneumoniae [10] = assay: Antibacterial activity against novobiocin-resistant Streptococcus pneumoniae ATCC BAA-255 with GyrB S127L mutation after 18 to 20 hrs; type: functional; outline: as §1
Streptococcus pneumoniae [11] = assay: Antibacterial activity against Streptococcus pneumoniae ATCC BAA-255 after 18 to 20 hrs; type: functional; outline: as §1
Enterococcus faecalis [12] = assay: Antibacterial activity against Enterococcus faecalis ATCC 29212 with GyrB T167I mutation after 18 to 20 hrs; type: functional; outline: as §1
Staphylococcus aureus [13] = assay: Antibacterial activity against Staphylococcus aureus ATCC 29213 with GyrB T173N mutation after 18 to 20 hrs; type: functional; outline: as §1
Enterococcus faecalis [14] = assay: Antibacterial activity against Enterococcus faecalis ATCC 29212 with GyrB T167A mutation after 18 to 20 hrs; type: functional; outline: as §1
Staphylococcus aureus [15] = assay: Inhibition of DNA synthesis in Staphylococcus aureus ATCC 29213 assessed as [3H]thymidine incorporation; type: functional
Outline: (§2)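 Log-phase cells exposed in duplicate to compound at 5x MIC; labelled-precursor uptake measured over 15 min, stopped with 10% trichloroacetic acid. Incorporation expressed as percent of untreated control (taken as 100%).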

Haemophilus influenzae [16] = assay: Antibacterial activity against novobiocin-resistant Haemophilus influenzae ATCC 51907 with GyrB R140C mutation after 18 to 20 hrs; type: functional; outline: as §1
Staphylococcus aureus [17] = assay: Antibacterial activity against Staphylococcus aureus ATCC 29213 with GyrB T173N and GrlB T166A mutation after 18 to 20 hrs; type: functional; outline: as §1
Haemophilus influenzae [18] = assay: Antibacterial activity against Haemophilus influenzae ATCC 51907 after 18 to 20 hrs; type: functional; outline: as §1
Escherichia coli = assay: Reduction in steady-state levels of supercoiled pUC18 in Escherichia coli CAG12184 tolC mutant; type: functional, organism-based
Outline: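 Cells carrying pUC18 grown at 37°C in caMHB with 100 µg/ml ampicillin to OD600 0.5, then exposed 1 h at 37°C with shaking to a twofold dilution series spanning the MIC. Plasmid isolated, concentrated, run on 1% TBE-agarose alongside supercoiled markers for 16 h, stained with ethidium bromide.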

Staphylococcus aureus [19] = assay: Antibacterial activity against Staphylococcus aureus ATCC 29213 with GyrB R144I mutation without plasmid; type: functional
Staphylococcus aureus [20] = assay: Inhibition of RNA synthesis in Staphylococcus aureus ATCC 29213 assessed as [3H]uridine incorporation; type: functional; outline: as §2
Staphylococcus aureus [21] = assay: Antibacterial activity against Staphylococcus aureus ATCC 29213 with GyrB T173I mutation without plasmid; type: functional
Staphylococcus aureus [22] = assay: Inhibition of protein synthesis in Staphylococcus aureus ATCC 29213 assessed as [3H]aminoacid incorporation; type: functional
Staphylococcus aureus [23] = assay: Antibacterial activity against Staphylococcus aureus ATCC 29213 without plasmid; type: functional
Staphylococcus aureus [24] = assay: Antibacterial activity against Staphylococcus aureus ATCC 29213 carrying plasmid expressing wild type GyrB; type: functional
Haemophilus influenzae [25] = assay: Antibacterial activity against Haemophilus influenzae ATCC 51907 with GyrB T169I mutation after 18 to 20 hrs; type: functional; outline: as §1
Staphylococcus aureus [26] = assay: Antibacterial activity against Staphylococcus aureus ATCC 29213 with GyrB T173I and GrlB T166A mutation after 18 to 20 hrs; type: functional; outline: as §1
Staphylococcus aureus [27] = assay: Antibacterial activity against Staphylococcus aureus ATCC 29213 with GyrB T173I mutation after 18 to 20 hrs; type: functional; outline: as §1
Staphylococcus aureus [28] = assay: Antibacterial activity against Staphylococcus aureus ATCC 29213 carrying plasmid expressing GyrB R144I mutant; type: functional
Staphylococcus aureus [29] = assay: Antibacterial activity against Staphylococcus aureus ATCC 29213 carrying plasmid expressing GyrB T173I mutant; type: functional
Enterococcus faecalis [30] = assay: Antibacterial activity against Enterococcus faecalis ATCC 29212 after 18 to 20 hrs; type: functional; outline: as §1
Streptococcus pneumoniae [31] = assay: Antibacterial activity against Streptococcus pneumoniae ATCC BAA-255 with GyrB T172A and ParE T172A mutation after 18 to 20 hrs; type: functional; outline: as §1
Streptococcus pneumoniae [32] = assay: Antibacterial activity against Streptococcus pneumoniae ATCC BAA-255 with ParE T172I mutation after 18 to 20 hrs; type: functional; outline: as §1
Streptococcus pneumoniae [33] = assay: Antibacterial activity against Streptococcus pneumoniae ATCC BAA-255 with ParE T172A mutation after 18 to 20 hrs; type: functional; outline: as §1

Compound: CCNC(=O)Nc1nc2cc(-c3cnc(OC)nc3)c(OC)cc2[nH]1
- MIC (Haemophilus influenzae [1]): 2 µg/mL (≈ 5.84 µM)
- MIC (Enterococcus faecalis [2]): 8 µg/mL (≈ 23.4 µM)
- MIC (Enterococcus faecalis [3]): > 64 µg/mL
- MIC (Haemophilus influenzae [4]): 4 µg/mL (≈ 11.7 µM)
- MIC (Enterococcus faecalis [5]): > 64 µg/mL
- MIC (Staphylococcus aureus [6]): 2 µg/mL (≈ 5.84 µM)
- MIC (Staphylococcus aureus [7]): 8 µg/mL (≈ 23.4 µM)
- MIC (Staphylococcus aureus [8]): 8 µg/mL (≈ 23.4 µM)
- MIC (Staphylococcus aureus [9]): 4 µg/mL (≈ 11.7 µM)
- MIC (Streptococcus pneumoniae [10]): 0.5 µg/mL (≈ 1.46 µM)
- MIC (Streptococcus pneumoniae [11]): 0.5 µg/mL (≈ 1.46 µM)
- MIC (Enterococcus faecalis [12]): 1 µg/mL (≈ 2.92 µM)
- MIC (Staphylococcus aureus [13]): 16 µg/mL (≈ 46.7 µM)
- MIC (Enterococcus faecalis [14]): 0.5 µg/mL (≈ 1.46 µM)
- Inhibition (Staphylococcus aureus [15]): 80%
- MIC (Haemophilus influenzae [16]): 2 µg/mL (≈ 5.84 µM)
- MIC (Staphylococcus aureus [17]): > 64 µg/mL
- MIC (Haemophilus influenzae [18]): 4 µg/mL (≈ 11.7 µM)
- Activity (Escherichia coli): Dose-dependent effect
- MIC (Staphylococcus aureus [19]): 2 µg/mL (≈ 5.84 µM)
- Inhibition (Staphylococcus aureus [20]): 20%
- MIC (Staphylococcus aureus [21]): 8 µg/mL (≈ 23.4 µM)
- Inhibition (Staphylococcus aureus [22]): 20%
- MIC (Staphylococcus aureus [23]): 2 µg/mL (≈ 5.84 µM)
- MIC (Staphylococcus aureus [24]): 2 µg/mL (≈ 5.84 µM)
- MIC (Haemophilus influenzae [25]): > 64000 ng/mL
- MIC (Staphylococcus aureus [26]): > 64 µg/mL
- MIC (Staphylococcus aureus [27]): 16 µg/mL (≈ 46.7 µM)
- MIC (Staphylococcus aureus [28]): 2 µg/mL (≈ 5.84 µM)
- MIC (Staphylococcus aureus [29]): 8 µg/mL (≈ 23.4 µM)
- MIC (Enterococcus faecalis [30]): 1 µg/mL (≈ 2.92 µM)
- MIC (Streptococcus pneumoniae [31]): 64 µg/mL (≈ 187 µM)
- MIC (Streptococcus pneumoniae [32]): 4 µg/mL (≈ 11.7 µM)
- MIC (Streptococcus pneumoniae [33]): 8 µg/mL (≈ 23.4 µM)

Compound: O=C(O)c1cn(C2CC2)c2cc(N3CCNCC3)c(F)cc2c1=O [CIPROFLOXACIN]
- MIC (Haemophilus influenzae [1]): 0.004 µg/mL (≈ 0.0121 µM)
- MIC (Enterococcus faecalis [2]): 1 µg/mL (≈ 3.02 µM)
- MIC (Enterococcus faecalis [3]): 0.5 µg/mL (≈ 1.51 µM)
- MIC (Haemophilus influenzae [4]): 0.004 µg/mL (≈ 0.0121 µM)
- MIC (Enterococcus faecalis [5]): 0.5 µg/mL (≈ 1.51 µM)
- MIC (Staphylococcus aureus [6]): 0.25 µg/mL (≈ 0.754 µM)
- MIC (Staphylococcus aureus [7]): 0.25 µg/mL (≈ 0.754 µM)
- MIC (Staphylococcus aureus [8]): 0.25 µg/mL (≈ 0.754 µM)
- MIC (Staphylococcus aureus [9]): 0.25 µg/mL (≈ 0.754 µM)
- MIC (Streptococcus pneumoniae [10]): 0.25 µg/mL (≈ 0.754 µM)
- MIC (Enterococcus faecalis [12]): 1 µg/mL (≈ 3.02 µM)
- MIC (Staphylococcus aureus [13]): 0.25 µg/mL (≈ 0.754 µM)
- MIC (Enterococcus faecalis [14]): 0.5 µg/mL (≈ 1.51 µM)
- Activity (Staphylococcus aureus [15]): Active
- MIC (Haemophilus influenzae [16]): 0.004 µg/mL (≈ 0.0121 µM)
- MIC (Staphylococcus aureus [17]): 0.25 µg/mL (≈ 0.754 µM)
- MIC (Haemophilus influenzae [18]): 0.004 µg/mL (≈ 0.0121 µM)
- MIC (Staphylococcus aureus [19]): 0.25 µg/mL (≈ 0.754 µM)
- Activity (Staphylococcus aureus [20]): inactive
- MIC (Staphylococcus aureus [21]): 0.25 µg/mL (≈ 0.754 µM)
- Activity (Staphylococcus aureus [22]): inactive
- MIC (Staphylococcus aureus [23]): 0.25 µg/mL (≈ 0.754 µM)
- MIC (Staphylococcus aureus [24]): 0.25 µg/mL (≈ 0.754 µM)
- MIC (Haemophilus influenzae [25]): 4 ng/mL (≈ 0.0121 µM)
- MIC (Staphylococcus aureus [26]): 0.25 µg/mL (≈ 0.754 µM)
- MIC (Staphylococcus aureus [27]): 0.25 µg/mL (≈ 0.754 µM)
- MIC (Staphylococcus aureus [28]): 0.25 µg/mL (≈ 0.754 µM)
- MIC (Staphylococcus aureus [29]): 0.25 µg/mL (≈ 0.754 µM)
- MIC (Enterococcus faecalis [30]): 1 µg/mL (≈ 3.02 µM)
- MIC (Streptococcus pneumoniae [31]): 0.25 µg/mL (≈ 0.754 µM)
- MIC (Streptococcus pneumoniae [33]): 0.25 µg/mL (≈ 0.754 µM)
